Experiments:
Format in all cases: functional
Setaria viridis [1] = assay: Post-emergence herbicidal activity against Setaria viridis (green foxtail) assessed as growth inhibition at 75 g.a.i./ha applied at one-leaf stage measured after 15 days; settings: 360 h, read-out: GI
Summary of the method: (§1)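 Pot-grown weeds sown 5 mm deep in greenhouse clay soil (pH 6.5, 1.7% organic matter, CEC 12.9 cmol/kg) at 22-25 °C. Stock diluted with water and sprayed post-emergence: dicots at 2-leaf stage, monocots at 1-leaf stage. Untreated and DMF solvent controls were included. % growth inhibition was scored visually versus untreated controls after 15 days. Triplicates averaged.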

Amaranthus [2] = assay: Pre-emergence herbicidal activity against Amaranthus ascendens assessed as growth inhibition at 75 g.a.i./ha applied 24 hr after seeds were sown measured after 15 days; settings: read-out: GI
Summary of the method: (§2)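 Weeds sown 5 mm deep in pots of greenhouse clay soil (pH 6.5, 37.5% clay, CEC 12.9 cmol/kg) and grown at 22-25 °C. Water-diluted formulation was applied pre-emergence 24 h after sowing. Untreated and DMF solvent controls were included. Growth inhibition was visually rated in % against untreated controls after 15 days, as the mean of triplicates.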

Abutilon theophrasti [3] = assay: Pre-emergence herbicidal activity against Abutilon theophrasti (velvetleaf) assessed as growth inhibition at 75 g.a.i./ha applied 24 hr after seeds were sown measured after 15 days; settings: read-out: GI; summary of the method: as §2
Echinochloa crus-galli [4] = assay: Pre-emergence herbicidal activity against Echinochloa crus-galli (barnyard grass) assessed as growth inhibition at 75 g.a.i./ha applied 24 hr after seeds were sown measured after 15 days; settings: read-out: GI; summary of the method: as §2
Abutilon theophrasti [5] = assay: Post-emergence herbicidal activity against Abutilon theophrasti (velvetleaf) assessed as growth inhibition at 75 g.a.i./ha applied at two-leaf stage measured after 15 days; settings: 360 h, read-out: GI; summary of the method: as §1
Echinochloa crus-galli [6] = assay: Post-emergence herbicidal activity against Echinochloa crus-galli (barnyard grass) assessed as growth inhibition at 75 g.a.i./ha applied at one-leaf stage measured after 15 days; settings: 360 h, read-out: GI; summary of the method: as §1
Digitaria sanguinalis [7] = assay: Pre-emergence herbicidal activity against Digitaria sanguinalis (hairy crabgrass) assessed as growth inhibition at 75 g.a.i./ha applied 24 hr after seeds were sown measured after 15 days; settings: read-out: GI; summary of the method: as §2
Amaranthus [8] = assay: Post-emergence herbicidal activity against Amaranthus ascendens assessed as growth inhibition at 75 g.a.i./ha applied at two-leaf stage measured after 15 days; settings: 360 h, read-out: GI; summary of the method: as §1
Chenopodium album [9] = assay: Pre-emergence herbicidal activity against Chenopodium album assessed as growth inhibition at 75 g.a.i./ha applied 24 hr after seeds were sown measured after 15 days; settings: read-out: GI; summary of the method: as §2
Chenopodium album [10] = assay: Post-emergence herbicidal activity against Chenopodium album assessed as growth inhibition at 75 g.a.i./ha applied at two-leaf stage measured after 15 days; settings: 360 h, read-out: GI; summary of the method: as §1
Setaria viridis [11] = assay: Pre-emergence herbicidal activity against Setaria viridis (green foxtail) assessed as growth inhibition at 75 g.a.i./ha applied 24 hr after seeds were sown measured after 15 days; settings: read-out: GI
Summary of the method: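 Preliminary pre-emergence screen at a single rate of 75 g a.i./ha. Stock diluted with water and sprayed on greenhouse pots 24 h after seeds were sown 5 mm deep in clay soil (pH 6.5, 1.7% organic matter); grown at 22-25 °C. Untreated and DMF solvent controls included; triplicate. Visual % growth inhibition vs untreated after 15 days, averaged and banded (>80% top band).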

Digitaria sanguinalis [12] = assay: Post-emergence herbicidal activity against Digitaria sanguinalis (hairy crabgrass) assessed as growth inhibition at 75 g.a.i./ha applied at one-leaf stage measured after 15 days; settings: 360 h, read-out: GI; summary of the method: as §1

| Compound | inhibition of growth at 75 g/ha (Setaria viridis [1]) [%] | inhibition of growth at 75 g/ha (Amaranthus [2]) [%] | inhibition of growth at 75 g/ha (Abutilon theophrasti [3]) [%] | inhibition of growth at 75 g/ha (Echinochloa crus-galli [4]) [%] | inhibition of growth at 75 g/ha (Abutilon theophrasti [5]) [%] | inhibition of growth at 75 g/ha (Echinochloa crus-galli [6]) [%] | inhibition of growth at 75 g/ha (Digitaria sanguinalis [7]) [%] | inhibition of growth at 75 g/ha (Amaranthus [8]) [%] | inhibition of growth at 75 g/ha (Chenopodium album [9]) [%] | inhibition of growth at 75 g/ha (Chenopodium album [10]) [%] | inhibition of growth at 75 g/ha (Setaria viridis [11]) [%] | inhibition of growth at 75 g/ha (Digitaria sanguinalis [12]) [%] |
| --- | --- | --- | --- | --- | --- | --- | --- | --- | --- | --- | --- | --- |
| CCOC(=O)CN1C(=O)COc2cc(F)c(N3C(=O)C4=C(CCCC4)C3=O)cc21 | < 50 | > 80 | > 80 | < 50 | > 80 | < 50 | < 50 | > 80 | > 80 | > 80 | < 50 | < 50 |
| CCOC(=O)C(CC)N1C(=O)COc2cc(F)c(N3C(=O)C4=C(CCCC4)C3=O)cc21 (centres undefined) | 50 | 50 | > 80 | 50 | > 80 | 50 | 50 | > 80 | 50 | > 80 | 50 | 50 |
| COC(=O)CN1C(=O)COc2cc(F)c(N3C(=O)C4=C(CCCC4)C3=O)cc21 | 50 | 50 | 50 | < 50 | > 80 | 50 | < 50 | > 80 | 50 | > 80 | < 50 | 50 |
| CCOC(=O)C(c1ccccc1)N1C(=O)C(C)Oc2cc(F)c(N3C(=O)C4=C(CCCC4)C3=O)cc21 (centres undefined) | 50 | 50 | 50 | > 80 | > 80 | < 50 | > 80 | > 80 | 50 | > 80 | > 80 | 50 |
| CCOC(=O)C(C)N1C(=O)COc2cc(F)c(N3C(=O)c4ccc([N+](=O)[O-])cc4C3=O)cc21 (centres undefined) | < 50 | < 50 | < 50 | < 50 | < 50 | < 50 | < 50 | < 50 | 50 | < 50 | < 50 | < 50 |
| CCOC(=O)C(C)N1C(=O)COc2cc(F)c(N3C(=O)c4cc(Cl)c(Cl)cc4C3=O)cc21 (centres undefined) | < 50 | < 50 | < 50 | < 50 | < 50 | < 50 | < 50 | < 50 | < 50 | 50 | < 50 | < 50 |
| CCOC(=O)CN1C(=O)COc2cc(N3C(=O)c4cc(Cl)c(Cl)cc4C3=O)c(F)cc21 | < 50 | < 50 | < 50 | < 50 | < 50 | < 50 | < 50 | < 50 | < 50 | < 50 | < 50 | < 50 |

From ChEMBL document CHEMBL3045743, “Synthesis and herbicidal activity of isoindoline-1,3-dione substituted benzoxazinone derivatives containing a carboxylic ester group” (J Agric Food Chem, 2009)
